Lipid droplet: modulators of hepatic lipid droplet formation; 0.4% of 240,000 active; inhibition, % at 6.5 µM; AML12 mouse hepatocytes, oleate lipid droplets, BODIPY imaging;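 active = lipid droplet intensity inhibited by at least 50%, with more than 500 cells counted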
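Test system: AML12 hepatocytes (mouse); reagent: oleate loading, 100 µM; dosing: one dose, 6.5 µM compound; incubation: overnight exposure; signal: fluorescence imaging, 20x objective, two fields per well; read-out basis: % inhibition of corrected integrated BODIPY droplet signal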
HCV NS3 hel inh: HCV NS3 helicase inhibition; NS3 helicase DNA unwinding, Cy5 molecular beacon fluorescence; inhibition, % at 10.9 µM; 0.56% of 290,000 active;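 active = inhibition above the mean of all tested compounds plus 3 SD, set per campaign, cut at about 35% in these data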
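Control set: DMSO versus 110 µM thioflavine S; Material: NS3 helicase fragment of HCV; Measured by: Cy5 fluorescence at 0 and 60 min, beacon hairpin quenching; Read-out basis: percent inhibition from t60/t0 fluorescence ratio; Times: reaction time 60 min, 25 °C; Repeats: single replicate; Compound dosing: single dose, 10.9 µM nominal final, DMSO 0.8% final.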
HSF1 inhib: HSF1 inhibition | NIH3T3-HGL HSE-luciferase, MG132-induced, luminescence 8 h; stronger effect = lower value | activity change, negative = inhibition, % at 7.5 µM (by protocol) | 0.77% of 300,000 active | AID 2098;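 active = more than half of replicate wells show activity change below -50%, luminescence cut by over half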;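 also: luciferase reports HSF-1 transcriptional activity via heat shock element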
HSF1 activator: increases HSF-1 driven luciferase reporter signal; 1.7% of 300,000 active; NIH3T3-HGL HSF-1 luciferase reporter, MG132, 8 h; 100% = twice DMSO control signal; activation, % at 9 µM; AID 504408;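 active = mean replicate activation of at least 50% with a set share of replicates each reaching 50%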
HSP90 refold inh: inhibitors of HSP90 luciferase refolding in rabbit reticulocyte lysate. luciferase refolding luminescence, 3 h. inhibition, % at 5.6 µM. 0.91% of 290,000 active. AID 1789;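 active = inhibition above the screen-wide mean plus 3 SD, computed separately per campaign, cut at about 16% in these data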;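 also: inhibitors lower the luminescence because luciferase stays unfolded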
Each line names hits and unclear results; the compound was inactive in the other large screens. An excerpt weighted towards active compounds, which were near 3.8% of everything screened.

CC(=O)N(c1ccccc1)c1nnc(-c2cnc(C)cn2)s1	HSF1 activator 54
Cc1nn(-c2ccccc2)c(C)c1/C=N/NC(=O)CSc1nnc(SCc2ccc(Cl)cc2)s1	HSF1 activator 67.6
C/C(CC(=O)Nc1ccc(Cl)c(Cl)c1)=N\NC(=O)C(=O)N1CCCCC1	HSF1 activator 54.3
CC(=O)Nc1cc[n+](C(C)C(=O)c2ccccc2)cc1 (stereo not drawn)	HSF1 inhib -68 (no result: Lipid droplet)
Cc1ccc(Nc2nc3ccccc3s2)cc1	HSF1 activator 60
COc1ccc(-c2nc(NC(=O)CCNC(=O)c3ccco3)sc2C)cc1	none
O=C(Nc1ccc2ccccc2c1)c1cccc([N+](=O)[O-])c1	none
O=C(CSc1nnc(CNC(=O)c2ccccc2)o1)NCc1ccc(F)cc1	none
CN(c1ccccc1)c1nc(-n2ccnc2)nc(-n2ccnc2)n1	none (no result: Lipid droplet)
COc1cc(SC)ccc1C(=O)NCC1CCCCC1	none
CC(=O)N(/N=C1\Sc2ccccc2C1=O)c1ccccc1	none (no result: Lipid droplet, HSF1 inhib, HSF1 activator)
N#Cc1c(-c2ccc(Cl)cc2)ccnc1N1CCOCC1	none
CN1CCN(CC(=O)Nc2nnc(-c3cccs3)s2)CC1	HSF1 inhib -54
Cc1cc(S(=O)(=O)N2CCN=C2c2ccccc2)c(C)cc1Cl	HSF1 inhib -63
C#CCSc1nnc(-c2ccc(C)cc2)o1	HSF1 activator 60.7
O=C(N/N=C/c1cccs1)c1ccccn1	none (no result: Lipid droplet)
CC(CNc1nc2ccc(Cl)cc2n2cnnc12)c1ccccc1 (stereo not drawn)	none
CCN(CC)S(=O)(=O)c1ccc(C(=O)OCC(=O)N2CCN(C(=O)c3ccco3)CC2)cc1	HSF1 activator 53
CC1=NN(C(N)=S)C(=O)C1N=Nc1ccc(S(N)(=O)=O)cc1 (stereo not drawn)	none
O=[N+]([O-])c1cc(S(=O)(=O)Nc2cccc(Cl)c2)ccc1N/N=C/c1ccc(N2CCOCC2)cc1	none
Cc1ccc(NC(=O)CCN2CC(C)OC(C)C2)cc1 (stereo not drawn)	none
C#CCOc1ccccc1/C=N/NC(=O)c1ccccc1OCc1ccccc1	none
Oc1ccccc1N=Cc1sc2ccccc2c1Cl	none
c1cncc(-c2nc(-c3ccc4c(c3)OCCO4)cs2)c1	HSF1 activator 64
N#CCCN(Cc1cccs1)C(=O)c1ccc(Cl)cc1	none
COc1ccc(C)cc1NC(=O)CCCN1C(=O)C(c2ccccc2)Oc2cccnc21 (stereo not drawn)	none
c1ccc(-c2ccc(-n3ccnc3)cc2)cc1	HSF1 activator 72 (no result: Lipid droplet)
O=C(O)c1ccccc1COc1ccccc1Cl	HSF1 inhib -56
CCC(C)NC(=O)CSc1nnc(-c2c[nH]c3ccccc23)o1 (stereo not drawn)	HSP90 refold inh 16.7
CC(=O)/C(=N\Nc1ccccc1)Sc1cccc2cccnc12	HSF1 activator 187
CCCCNC(=O)C1Cc2cc(S(=O)(=O)N3CCCCC3)ccc2N1C(C)=O (stereo not drawn)	none
CCn1c(Cc2ccccc2)nnc1SCC(=O)Nc1ccccc1O	HSF1 activator 51
COc1ccc(C(=O)CCC(=O)N2CCN(c3ccccc3)CC2)cc1	none
COCCCNC(=O)Cn1cnc2sc(C)c(S(=O)(=O)N3CCN(c4ccccc4OC)CC3)c2c1=O	HSF1 inhib -72
CCC(C)c1ccccc1NC(=O)COC(=O)c1ccc2[nH]c3c(c2c1)CCCC3 (stereo not drawn)	Lipid droplet 59
CCC(=O)Nc1ccc(NC(=O)c2ccc3c(c2)OCO3)cc1	none
Cc1ccc(Nc2nnc(SCC(=O)Nc3cc(C(=O)O)ccc3C)s2)c(C)c1	none
CCOc1ccccc1-n1c(=S)sc2c(=O)n(-c3ccccc3)c(=S)[nH]c21	none
Cc1nc2ccccc2n1S(=O)(=O)c1cc(C(=O)O)ccc1Cl	none
O=C(O)c1cccc(NC(=S)N/N=C/c2cccnc2)c1	HSF1 inhib -60
C(=N\Nc1nc(-c2ccccn2)nc2ccccc12)/c1ccccc1	HSF1 activator 160
COCC(=O)N1CCC(Oc2ccc(C(=O)NC3Cc4ccccc4C3)cc2)CC1	none
Cc1cc(C)nc(Sc2ccc([N+](=O)[O-])cc2[N+](=O)[O-])n1	HSF1 activator 66
Oc1ccc2oc3c(c2c1C=NCc1ccncc1)CCCC3	none
Cc1cc(Nc2cccc(Cl)c2)nc(-c2ccccc2O)n1	HSF1 inhib -70
CCC/C(O)=C1\C(=O)CC(C)(C)CC1=Nc1cccc([N+](=O)[O-])c1	none
Cn1cc(Cl)c(C(=O)Nc2nc3ccc(Cl)cc3s2)n1	HSF1 activator 57.4 (no result: Lipid droplet)
COc1cccc(CCc2nnc(CCC(=O)NC(C)Cc3cccs3)o2)c1 (stereo not drawn)	none
CCCn1c(NC(=O)c2cccc(S(=O)(=O)N3CCCC3)c2)nc2ccccc21	HSF1 inhib -54 (no result: Lipid droplet)
CC(C)C(=O)N1CCN(c2ccc(NC(=O)c3ccc([N+](=O)[O-])o3)cc2Cl)CC1	none (no result: HSF1 inhib, HSF1 activator)
O=C(NC(=S)N1CCN(c2ccc([N+](=O)[O-])cc2Cl)CC1)c1ccco1	HSF1 activator 55
Cc1ccc2c(CC(=O)OCc3cc(=O)n4c(n3)sc3ccccc34)coc2c1	none (no result: Lipid droplet)
O=c1[nH]c2ccccc2c2nc(-c3cccc(S(=O)(=O)N4CCCC4)c3)nn12	none
CN(NC1OC(=O)c2ccccc21)c1ncc(Cl)cc1C(F)(F)F (stereo not drawn)	HSF1 activator 66
O=C(NCc1ccc(F)cc1)C1CC(=O)N(C2CCCCCCC2)C1 (stereo not drawn)	none
Cc1ccsc1C(=O)OCc1csc(-c2ccccc2)n1	HSF1 activator 58.6
Cc1ccc(NC(=O)c2ccc([N+](=O)[O-])o2)cc1S(=O)(=O)N1CCOCC1	HSF1 activator 75
CCCCn1c(/C=N/Nc2nc3ccccc3[nH]2)nc2ccccc21	none
O=C(Nc1cccc(O)c1)c1ccc(S(=O)(=O)N2CCCCCC2)cc1	HSF1 activator 75
CCOC(=O)C1(Cc2cccc(Cl)c2)CCCN(C(=O)c2ccc(COC)s2)C1 (stereo not drawn)	none
CC(C)(C)c1cccc(/C=N/O)c1O	HSF1 activator 65.6 (no result: Lipid droplet)
N#CC(Sc1ccccn1)c1ccc(Cl)cc1 (stereo not drawn)	none
Cc1ccc(C(=O)Nc2ccc(C(=O)N/N=C/c3ccc(C)o3)cc2)cc1	none
NC(=S)NC(=O)/C=C/c1ccccc1	none
CCc1cccc(CC)c1NC(=O)/C(C#N)=C/c1ccccc1C(F)(F)F	HSF1 activator 83
CNC(=O)c1ccsc1NC(=O)c1ccc(Cl)s1	HSF1 inhib -66 (no result: Lipid droplet)
Cc1ccc(/C=c2\s/c(=C(/C#N)C(=O)N3CCCC3)n(Cc3ccco3)c2=O)s1	HSF1 activator 90
CC(C)c1ccc(S(=O)(=O)N2CCN(C(=O)C3CCN(C(=O)c4ccc(F)cc4)CC3)CC2)cc1	none
COc1ccc(-c2cn3cccc(C)c3n2)cc1Br	HSF1 activator 61.9
